The record followed here is ChEMBL document CHEMBL4699656, “Synthesis and structure-activity relationship of coumarins as potent Mcl-1 inhibitors for cancer treatment” (Bioorg Med Chem, 2021).

The test system of the first assay is A549. Description: Potentiation of taxol-induced cytotoxicity against human A549 cells assessed as fold reduction in taxol IC50 for inhibition of cell viability measured after 48 hrs by SRB assay. Type of assay: functional. In a few lines:
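A549 cells in RPMI1640 with 10% FBS at 37°C, 5% CO2. Seeded at 6.5 × 10^3 cells/well and allowed to adhere 24 h. Then exposed 48 h to taxol alone or combined with the Mcl-1 inhibitor (0.0001–100 μM). TCA fixation at 4°C, SRB staining, and Tris-solubilized dye read at 570 nm. Growth inhibition taken relative to control. IC50 reported as mean of triplicates.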
On the technique in general: Sulforhodamine B stains cellular protein and so reports cell mass.
With `O=c1cc(C(F)(F)F)c2cc(O)c(O)cc2o1`, the “fold change (FC)” value is reported as above 10.

A further assay deals with Induced myeloid leukemia cell differentiation protein Mcl-1 (Homo sapiens, UniProt Q07820). Description: Displacement of FAM-Bid peptide from recombinant N-terminal His6x-tagged human Mcl-1 expressed in Escherichia coli BL21 (DE3) incubated for 30 mins by fluorescence polarization assay. On the technique in general: In fluorescence polarisation assays a small probe gives low polarisation when free and higher when bound to something large.
Induced myeloid leukemia cell differentiation protein Mcl-1, sequence (Q07820 whole entry): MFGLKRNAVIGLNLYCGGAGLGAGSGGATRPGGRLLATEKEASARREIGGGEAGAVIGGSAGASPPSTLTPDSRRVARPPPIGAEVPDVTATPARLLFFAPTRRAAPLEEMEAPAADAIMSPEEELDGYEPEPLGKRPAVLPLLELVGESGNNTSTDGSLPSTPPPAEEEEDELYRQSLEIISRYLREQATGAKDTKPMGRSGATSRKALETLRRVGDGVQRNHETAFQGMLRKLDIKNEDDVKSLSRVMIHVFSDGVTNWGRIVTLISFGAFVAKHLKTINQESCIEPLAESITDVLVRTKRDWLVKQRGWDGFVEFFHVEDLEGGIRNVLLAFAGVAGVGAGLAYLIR
Usually IC50 stands for the point on the concentration scale where inhibition reaches its midpoint. One may read the Ki as a dissociation constant, usually derived from enzyme kinetics or from competition with a known ligand. On to `O=C(O)Cc1cc(=O)oc2cc(O)c(O)cc12`, for which the IC50 was determined as 33.7 µM and the Ki was found to be 9.36 µM.
With `O=c1cc(-c2ccccc2)c2cc(O)c(O)cc2o1`, the IC50 was found to be 3.27 µM and the Ki is 0.65 µM.
With `Cc1cc(=O)oc2cc(O)c(Cl)cc12`, the IC50 is 28.6 µM and the Ki is 5.26 µM.
`O=c1cc(CCl)c2ccc(O)c(O)c2o1`: the half-maximal inhibitory concentration (IC50) was determined as 18.6 µM and the Ki came out at 3.19 µM.
For the compound `Cc1cc(=O)oc2c([N+](=O)[O-])c(O)ccc12`, the IC50 was found to be 26.3 µM and the Ki worked out at 10.8 µM.
For `O=c1cc(CO)c2ccc(O)c(O)c2o1`, the IC50 amounted to 32.2 µM and the Ki is 5.67 µM.
With `Cc1cc(=O)oc2c(CN(C)C)c(O)c(O)cc12`, the half-inhibitory concentration (IC50) was determined as 7.39 µM and the Ki is 1.46 µM.
As to `COc1ccc2c(CCl)cc(=O)oc2c1O`, the IC50 is 30.6 µM and the Ki amounted to 6.59 µM.
For `O=c1ccc2cc(O)c(O)c(CN3CCC(O)CC3)c2o1`, the IC50 stood at 21.8 µM and the Ki is 4.81 µM.
On to `COc1ccc2c(CO)cc(=O)oc2c1O`, for which the IC50 turned out to be 32.9 µM and the inhibition constant (Ki) came to 7.15 µM.
In the case of `COc1cc2cc([N+](=O)[O-])c(=O)oc2c([N+](=O)[O-])c1OC`, the IC50 stood at 12.2 µM and the Ki worked out at 2.19 µM.
As to `O=c1cc(CO)c2cc(O)c(O)cc2o1`, the IC50 is 4.01 µM and the Ki amounted to 0.76 µM.
As to `CN(C)Cc1c(O)c(O)cc2ccc(=O)oc12`, the IC50 came out at 53.6 µM and the inhibition constant (Ki) worked out at 11.5 µM.
In the same order, the values of `COc1ccc2ccc(=O)oc2c1O` are 16.9 µM and 7.02 µM.
As for `[N-]=[N+]=NCc1cc(=O)oc2cc(O)c(O)cc12`, the IC50 turned out to be 34.6 µM and the Ki is 9.17 µM.
Take `COc1ccc2c(C)cc(=O)oc2c1O`: the IC50 was 16.9 µM and the Ki is 2.39 µM.
For the compound `Cc1cc(=O)oc2c(CN3CCCC3)c(O)c(O)cc12`, the IC50 turned out to be 11.3 µM and the Ki was 2.54 µM.
In the case of `Cc1cc(=O)oc2c(CN3CCC(O)CC3)c(O)c(O)cc12`, the IC50 was 59.2 µM and the Ki stood at 21.3 µM.
As to `CN(C)Cc1c(O)c(O)cc2oc(=O)ccc12`, the IC50 was found to be 19.9 µM and the Ki is 4.79 µM.
On the same counts, the results for `O=c1ccc2c(CN3CCC(O)CC3)c(O)c(O)cc2o1` are 14.7 µM and 2.77 µM.
Turning to `O=c1cc(C(F)(F)F)c2cc(O)c(O)cc2o1`, the IC50 came to 1.21 µM and the Ki was determined as 0.21 µM.
`O=c1cc(CCl)c2cc(O)c(O)cc2o1`: the IC50 came out at 5.82 µM and the Ki is 1.04 µM.
As for `CCc1cc2c(C)cc(=O)oc2cc1O`, the IC50 was found to be 30.9 µM and the Ki was found to be 5.47 µM.
As to `Cc1cc(=O)oc2c(O)c(O)ccc12` [4-METHYLDAPHNETIN], the IC50 was determined as 11.2 µM and the Ki stood at 2.11 µM.
Consider `Cc1cc(=O)oc2cc(O)c(O)cc12` [4-METHYLESCULETIN], for which the IC50 amounted to 6.28 µM and the Ki came out at 1.19 µM.
In the same order, the values of `O=c1ccc2cc(O)ccc2o1` [6-HYDROXYCOUMARIN] are 83.7 µM and 23.9 µM.
Take `O=c1ccc2ccccc2o1` [COUMARIN]: the IC50 came out at 24.4 µM and the Ki stood at 4.06 µM.
On the same counts, the results for `O=c1ccc2ccc(O)c(O)c2o1` [DAPHNETIN] are 11.8 µM and 1.75 µM.
As for `O=c1ccc2cc(O)c(O)cc2o1` [ESCULETIN], the IC50 amounted to 8.77 µM and the Ki was found to be 1.49 µM.
With `COc1cc2ccc(=O)oc2c(O)c1O` [FRAXETIN], the IC50 stood at 32.1 µM and the Ki was determined as 5.51 µM.
For the compound `Cc1cc(=O)oc2cc(O)ccc12` [HYMECROMONE], the IC50 came to 104 µM and the Ki worked out at 22.1 µM.
Turning to `COc1cc2oc(=O)ccc2cc1O` [ISOSCOPOLETIN], the IC50 came to 51.5 µM and the Ki stood at 15.9 µM.
Take `COc1cc2ccc(=O)oc2cc1OC` [SCOPARONE]: the half-maximal inhibitory concentration (IC50) was 25.1 µM and the Ki was found to be 9.54 µM.
In the same order, the values of `COc1cc2ccc(=O)oc2cc1O` [SCOPOLETIN] are 22.6 µM and 13.4 µM.
As for `O=c1ccc2ccc(O)cc2o1` [UMBELLIFERONE], the IC50 came out at 21 µM and the Ki worked out at 3.81 µM.
